Results as given in ChEMBL document CHEMBL4002546, “Evaluation of 7-arylaminopyrazolo[1,5-a]pyrimidines as anti-Plasmodium falciparum, antimalarial, and Pf-dihydroorotate dehydrogenase inhibitors” (Eur J Med Chem, 2017).

Columns and labels:
[1] = Inhibition of N-terminally truncated Plasmodium falciparum SUMO-tagged DHODH (159 to 569 residues) expressed in Escherichia coli BL21(DE3) using L-dihydroorotate as substrate by DCIP-based colorimetric assay
Method in brief: (§1)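 Recombinant PfDHODH expressed in E. coli BL21(DE3) from a SUMO-His construct, IPTG-induced. Purified by Ni-NTA, then ULP1 tag cleavage, then size exclusion. Activity measured as continuous DCIP reduction at 600 nm over 60 s at 25 °C. Reaction: 50 mM Tris pH 8.15, 150 mM KCl, 0.1% Triton X-100, 1 mM L-dihydroorotate, 100 µM CoQ₀, 60 µM DCIP, 50 nM enzyme. Four replicates per concentration; activity relative to no-inhibitor control. IC50 from nonlinear fit.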

[2] = tested on: Plasmodium berghei; experiment: (§2) Antimalarial activity against Plasmodium berghei NK65 infected in mouse assessed as reduction in parasitemia at 5 mg/kg, po administered daily for 3 consecutive days starting 24 hrs post inoculum challenge containing parasitized red blood cells measured on day 11 by giemsa staining based microscopic method; assay type: functional
Method in brief: (§3)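 P. berghei NK65 maintained by weekly blood passage. Mice inoculated i.p. with 1 × 10⁶ infected erythrocytes, randomized after ~24 h into groups of five. Oral dosing at 5 mg/kg once daily for 3 days, freshly diluted in 3% DMSO in RPMI; vehicle and amodiaquine controls. Parasitemia read on Giemsa-stained, methanol-fixed tail-blood thin smears. Inhibition is relative to untreated mice, taken as 100% growth.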

[3] = tested on: Plasmodium falciparum; experiment: Antiplasmodial activity against chloroquine-resistant Plasmodium falciparum W2 infected in human A+ erythrocytes after 48 hrs by SYBR Green based fluorescence assay; assay type: functional, cell-based; settings: W2, 48 h
Method in brief: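 W2 parasites kept at 37 °C in A+ human red cells in RPMI 1640 with 10% A+ human serum, under 3% O2/5% CO2/91% N2. Serial dilutions were run at 0.5% parasitemia and 2% haematocrit for 48 h at 37 °C. Cells were lysed in Tris/EDTA/saponin/Triton buffer with SYBR Safe for 30 min in the dark, then read at ex 485/em 535 nm. IC50 was curve-fitted against drug-free controls.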

[4] = biological target: Dihydroorotate dehydrogenase (quinone), mitochondrial (Homo sapiens) (UniProt Q02127); experiment: Inhibition of recombinant human DHODH assessed as residual activity at 50 uM using L-dihydroorotate as substrate by DCIP-based colorimetric assay relative to control
Method in brief: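 Recombinant human DHODH at 20 nM final, in 50 mM Tris pH 8.15 with 150 mM KCl and 0.1% Triton X-100. Substrate was 1 mM L-dihydroorotate, with CoQ0 as acceptor and DCIP as dye. DCIP reduction was followed at 610 nm for 60 s at 25 °C, against a no-enzyme reference. Four replicates per concentration; activity is % of the uninhibited control.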

[5] = tested on: Plasmodium falciparum; experiment: Antiplasmodial activity against chloroquine-resistant Plasmodium falciparum W2 infected in human A+ erythrocytes assessed as inhibition of [3H]-hypoxanthine incorporation after 42 hrs by beta counting method; assay type: functional, cell-based
Method in brief: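 W2 parasites cultured at 37 °C in A+ human erythrocytes in RPMI 1640 with 10% A+ human serum, under low O2 (3% O2, 5% CO2). Compound dilutions were tested at 1% parasitemia and 1% haematocrit. [3H]-hypoxanthine uptake was read by beta counting after 42 h. IC50 was derived by curve fitting relative to drug-free controls.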

[6] = Cytotoxicity against African green monkey BGM cells assessed as lethality after 24 hrs by neutral red dye based assay; assay type: cell-based; settings: chlorocebus aethiops, read-out: MLD50
Method in brief: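 BGM monkey kidney cells grown in RPMI 1640 with 10% heat-inactivated foetal serum and gentamicin. Cells were seeded at 1 × 10⁵ cells/mL and left 18 h to adhere. Compounds were added across a 1000–1 dilution range for 24 h at 37 °C in 5% CO2. Cells took up neutral red for 2 h, were fixed with formaldehyde/CaCl2 and extracted with alcohol-acetic acid, then read at A540. Viability is % of untreated cells; MLD50 was calculated from this.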

[7] = tested on: Plasmodium berghei; experiment: as §2, with “9” for “11”; assay type: functional; method in brief: as §3
[8] = tested on: Plasmodium berghei; experiment: as §2, with “7” for “11”; assay type: functional; method in brief: as §3
[9] = Selectivity index, ratio of MLD50 for african green monkey BGM cells to IC50 for chloroquine-resistant Plasmodium falciparum W2 infected in human A+ erythrocytes by [3H]-hypoxanthine incorporation assay; assay type: toxicity, cell-based; settings: read-out: Selectivity Index
[10] = tested on: Plasmodium berghei; experiment: as §2, with “5” for “11”; assay type: functional; method in brief: as §3
[11] = Solubility of the compound at >100 uM; assay type: physicochemical
[12] = tested on: Plasmodium falciparum; experiment: Inhibition of N-terminally truncated Plasmodium falciparum SUMO-tagged DHODH (159 to 569 residues) expressed in Escherichia coli BL21(DE3) assessed as residual activity at 50 uM using L-dihydroorotate as substrate by DCIP-based colorimetric assay relative to control; method in brief: as §1
[13] = Selectivity index, ratio of MLD50 for african green monkey BGM cells to IC50 for chloroquine-resistant Plasmodium falciparum W2 infected in human A+ erythrocytes by SYBR Green based fluorescence assay; assay type: toxicity, cell-based
[14] = tested on: Plasmodium falciparum; experiment: Antiplasmodial activity against chloroquine-resistant/mefloquine-sensitive Plasmodium falciparum W2 infected in human A+ erythrocytes assessed as inhibition of parasite growth by HRP2 detection based assay; assay type: functional, cell-based
Method in brief: (§4)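 W2 blood-stage culture in A+ human erythrocytes in RPMI 1640 with 10% A+ human serum at 37 °C, under 3% O2/5% CO2. Growth was read with monoclonal antibodies against histidine- and alanine-rich protein II (HRPII). IC50 was estimated by curve fitting against drug-free controls.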

[15] = tested on: Plasmodium falciparum; experiment: Antiplasmodial activity against chloroquine-resistant Plasmodium falciparum W2 infected in human A+ erythrocytes by HRP2 detection based ELISA; assay type: functional, cell-based; method in brief: as §4
[16] = Selectivity index, ratio of MLD50 for african green monkey BGM cells to IC50 for chloroquine-resistant Plasmodium falciparum W2 infected in human A+ erythrocytes by HRP2 ELISA assay; assay type: toxicity, cell-based; settings: read-out: Selectivity Index

Chain of Dihydroorotate dehydrogenase (quinone), mitochondrial (Homo sapiens) (Q02127 whole entry): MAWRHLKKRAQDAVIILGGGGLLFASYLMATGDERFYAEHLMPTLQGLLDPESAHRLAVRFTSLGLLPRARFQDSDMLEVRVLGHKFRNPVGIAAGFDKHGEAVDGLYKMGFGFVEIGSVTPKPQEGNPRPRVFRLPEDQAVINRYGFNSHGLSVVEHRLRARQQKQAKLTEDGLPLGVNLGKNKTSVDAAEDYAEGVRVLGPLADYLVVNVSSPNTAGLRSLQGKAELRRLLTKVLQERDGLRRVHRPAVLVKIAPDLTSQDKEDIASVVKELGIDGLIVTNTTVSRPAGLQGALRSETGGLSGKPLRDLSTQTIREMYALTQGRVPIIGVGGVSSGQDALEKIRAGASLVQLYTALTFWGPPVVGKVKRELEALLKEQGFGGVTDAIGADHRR

SMILES	IC50 [1] [µM]	inhibition in vivo at 5 mg/kg [2] [%]	IC50 [3] [µM]	Activity [4] [%]	IC50 [5] [µM]	CC50 at 24 h [6] [µM]	inhibition in vivo at 5 mg/kg [7] [%]	inhibition in vivo at 5 mg/kg [8] [%]	selectivity ratio [9]	inhibition in vivo at 5 mg/kg [10] [%]	solubility [11]	Activity [12] [%]	selectivity ratio [13]	IC50 [14] [µM]	IC50 [15] [µM]	selectivity ratio [16]
Cc1cc2nc(C(F)(F)F)cc(Nc3ccc4ccccc4c3)n2n1	0.16	29	10	101	10	2340	4	1	234	25	Insoluble	60	234			
Cc1cc(Nc2ccc3ccccc3c2)n2nc(C)cc2n1	4	65	5.1	71.9	5.1	406	53	40	79.6	50	Insoluble	41	79.6			
Cc1cc(Nc2ccc3ccccc3c2)n2nc(C(F)(F)F)cc2n1	6	59	1.2	56.8	1.2	561	47	61	468	50	Insoluble	67.5	468			
CCN(CC)Cc1cc(Nc2ccnc3cc(Cl)ccc23)ccc1O [AMODIAQUINE]	> 400	100	0.006		0.006		100	100		100		79				
FC(F)(F)c1cc(Nc2cc(Cl)cc(Cl)c2)n2nc(C(F)(F)F)nc2n1														12.3		
COc1cc(Nc2cc(C)nc3cc(C(F)(F)F)nn23)cc(OC)c1	> 400			95	> 142	256						57			> 142	
COc1cc(Nc2cc(C)nc3cc(C)nn23)cc(OC)c1	> 400			80	26.8	188			7			42			21.5	8.7
CCN(CC)CCCC(C)Nc1cc(C)nc2nc(C(F)(F)F)nn12 (stereo not given)														39		
Cc1cc(Nc2ccc3ccccc3c2)n2nc(C(F)(F)F)nc2n1	0.7					425			18.5			37				18.5
Cc1cc(Nc2ccccc2C(F)(F)F)n2nc(C(F)(F)F)cc2n1				93	50	228			4.6			48			44.4	5.1
